Reference: ChEMBL document CHEMBL4038333, “Nonacidic Farnesoid X Receptor Modulators” (J Med Chem, 2017)
≈ marks a conversion by molar mass, not a printed value. Calls of active or inactive are those of the source. The rule behind the calls is not given here.

Columns and labels:
Bile acid receptor = target: T1, Bile acid receptor (Homo sapiens, UniProt Q96RI1); assay: Transactivation of human FXR expressed in human HeLa cells co-expressing BSEP after 24 hrs by dual-glo luciferase reporter gene assay; format: cell-based; settings: read-out: EC50
T1 sequence (Q96RI1 whole entry): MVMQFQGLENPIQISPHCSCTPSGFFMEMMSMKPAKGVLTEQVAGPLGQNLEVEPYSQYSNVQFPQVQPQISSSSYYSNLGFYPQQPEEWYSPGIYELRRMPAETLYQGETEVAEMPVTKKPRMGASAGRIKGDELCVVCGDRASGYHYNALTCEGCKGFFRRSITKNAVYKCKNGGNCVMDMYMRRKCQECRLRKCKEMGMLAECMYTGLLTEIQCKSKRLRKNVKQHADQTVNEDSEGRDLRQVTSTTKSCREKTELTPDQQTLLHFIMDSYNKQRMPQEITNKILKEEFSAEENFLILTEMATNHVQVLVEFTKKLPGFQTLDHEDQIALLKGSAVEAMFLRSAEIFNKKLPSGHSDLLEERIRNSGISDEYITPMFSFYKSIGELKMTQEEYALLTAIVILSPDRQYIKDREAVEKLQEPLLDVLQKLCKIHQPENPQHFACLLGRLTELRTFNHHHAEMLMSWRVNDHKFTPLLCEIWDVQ
Summary of the method: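 Full-length reporter system with constitutive expression of hFXR and hRXR. A constitutive Renilla luciferase served for normalization and as a toxicity control. Maximum relative activation was expressed against a reference FXR agonist at 3 µM, set as 100%.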

[1] = target: Retinoic acid receptor RXR-gamma (Homo sapiens) (UniProt P48443); assay: Transactivation of GAL4-tagged human RXRgamma ligand binding domain (229 to 463 residues) expressed in HEK293T cells at 1 uM after 12 to 14 hrs by dual-glo luciferase reporter gene assay; format: cell-based; settings: HEK-293T
Summary of the method: (§1)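 Run as a selectivity screen against each listed receptor (14 nuclear receptors plus TGR5), in both agonist and antagonist modes. Test concentration was 1 µM, with n = 3.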

HeLa [2] = assay: Selectivity ratio for human FXR expressed in human HeLa cells co-expressing BSEP over GAL4-tagged human LXRalpha ligand binding domain expressed in HEK293T cells; format: cell-based
[3] = target: Retinoic acid receptor RXR-beta (Homo sapiens) (UniProt P28702); assay: Transactivation of GAL4-tagged human RXRbeta isoform 1 ligand binding domain (294 to 533 residues) expressed in HEK293T cells at 1 uM after 12 to 14 hrs by dual-glo luciferase reporter gene assay; format: cell-based; settings: HEK-293T; summary of the method: as §1
HeLa [4] = assay: Selectivity ratio for human FXR expressed in human HeLa cells co-expressing BSEP over GAL4-tagged human PXR isoform 1 ligand binding domain (138 to 434 residues) expressed in HEK293T cells; format: cell-based
[5] = Half life in human HepG2 cells by HPLC analysis; format: ADME, cell-based
[6] = target: Retinoic acid receptor alpha (Homo sapiens) (UniProt P10276); assay: Antagonist activity at GAL4-tagged human RARalpha1 ligand binding domain (177 to 462 residues) expressed in HEK293T cells at 1 uM after 12 to 14 hrs by dual-glo luciferase reporter gene assay; format: cell-based; settings: HEK-293T; summary of the method: as §1
[7] = target: Peroxisome proliferator-activated receptor delta (Homo sapiens) (UniProt Q03181); assay: Antagonist activity at GAL4-tagged human PPARdelta ligand binding domain expressed in HEK293T cells at 1 uM after 12 to 14 hrs by dual-glo luciferase reporter gene assay; format: cell-based; settings: HEK-293T; summary of the method: as §1
[8] = target: T2, Bile acid receptor (Homo sapiens) (UniProt Q96RI1); assay: Modulation of FXR in human HepG2 cells assessed as induction of OSTalpha mRNA expression at 10 nM by qRT-PCR analysis; format: cell-based
T2 sequence (whole entry): T1 sequence (Q96RI1 whole entry)
Summary of the method: (§2)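 HepG2 hepatocarcinoma cells were incubated with the compound at 10 nM. FXR target-gene mRNA was quantified by qRT-PCR (n = 3), with significance at p < 0.05, 0.01 and 0.001.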

[9] = Aqueous solubility of compound; format: physicochemical; settings: buffer
[10] = target: Peroxisome proliferator-activated receptor gamma (Homo sapiens) (UniProt P37231); assay: Transactivation of GAL4-tagged human PPARgamma ligand binding domain expressed in HEK293T cells at 1 uM after 12 to 14 hrs by dual-glo luciferase reporter gene assay; format: cell-based; settings: HEK-293T; summary of the method: as §1
[11] = target: Peroxisome proliferator-activated receptor gamma (Homo sapiens) (UniProt P37231); assay: Antagonist activity at GAL4-tagged human PPARgamma ligand binding domain expressed in HEK293T cells at 1 uM after 12 to 14 hrs by dual-glo luciferase reporter gene assay; format: cell-based; settings: HEK-293T; summary of the method: as §1
[12] = target: Retinoic acid receptor gamma (Homo sapiens) (UniProt P13631); assay: Transactivation of GAL4-tagged human RARgamma isoform 1 ligand binding domain (179 to 454 residues) expressed in HEK293T cells at 1 uM after 12 to 14 hrs by dual-glo luciferase reporter gene assay; format: cell-based; settings: HEK-293T; summary of the method: as §1
[13] = target: Retinoic acid receptor RXR-gamma (Homo sapiens) (UniProt P48443); assay: Antagonist activity at GAL4-tagged human RXRgamma ligand binding domain (229 to 463 residues) expressed in HEK293T cells at 1 uM after 12 to 14 hrs by dual-glo luciferase reporter gene assay; format: cell-based; settings: HEK-293T; summary of the method: as §1
[14] = target: Retinoic acid receptor alpha (Homo sapiens) (UniProt P10276); assay: Transactivation of GAL4-tagged human RARalpha1 ligand binding domain (177 to 462 residues) expressed in HEK293T cells at 1 uM after 12 to 14 hrs by dual-glo luciferase reporter gene assay; format: cell-based; settings: HEK-293T; summary of the method: as §1
[15] = target: Oxysterols receptor LXR-alpha (Homo sapiens) (UniProt Q13133); assay: Antagonist activity at GAL4-tagged human LXRalpha ligand binding domain expressed in HEK293T cells at 1 uM after 12 to 14 hrs by dual-glo luciferase reporter gene assay; format: cell-based; settings: HEK-293T; summary of the method: as §1
[16] = target: Peroxisome proliferator-activated receptor alpha (Homo sapiens) (UniProt Q07869); assay: Antagonist activity at GAL4-tagged human PPARalpha ligand binding domain expressed in HEK293T cells at 1 uM after 12 to 14 hrs by dual-glo luciferase reporter gene assay; format: cell-based; settings: HEK-293T; summary of the method: as §1
[17] = target: T2, Bile acid receptor (Homo sapiens); assay: Transactivation of human FXR expressed in human HeLa cells co-expressing BSEP at 3 uM after 24 hrs by dual-glo luciferase reporter gene assay relative to GW4064; format: cell-based
Summary of the method: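 Full-length FXR reporter gene assay with constitutively expressed hFXR and hRXR, plus renilla luciferase for normalization and toxicity control. Maximum relative activation is expressed against the reference agonist at 3 µM, set as 100%.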

[18] = target: Retinoic acid receptor RXR-alpha (Homo sapiens) (UniProt P19793); assay: Antagonist activity at GAL4-tagged human RXRalpha ligand binding domain (225 to 462 residues) expressed in HEK293T cells at 1 uM after 12 to 14 hrs by dual-glo luciferase reporter gene assay; format: cell-based; settings: HEK-293T; summary of the method: as §1
HeLa [19] = assay: Selectivity ratio for human FXR expressed in human HeLa cells co-expressing BSEP over GAL4-tagged human RXRbeta isoform 1 ligand binding domain (294 to 533 residues) expressed in HEK293T cells; format: cell-based
HeLa [20] = assay: Selectivity ratio for human FXR expressed in human HeLa cells co-expressing BSEP over GAL4-tagged human RXRalpha ligand binding domain (225 to 462 residues) expressed in HEK293T cells; format: cell-based
[21] = target: T2, Bile acid receptor (Homo sapiens); assay: Modulation of FXR in human HepG2 cells assessed as induction of PPARalpha mRNA expression at 10 nM by qRT-PCR analysis; format: cell-based; summary of the method: as §2
[22] = target: T2, Bile acid receptor (Homo sapiens); assay: Modulation of FXR in human HepG2 cells assessed as induction of BSEP mRNA expression at 10 nM by qRT-PCR analysis; format: cell-based; summary of the method: as §2

Chain of Peroxisome proliferator-activated receptor gamma (Homo sapiens) (P37231 whole entry, the tested form may be a part, canonical isoform): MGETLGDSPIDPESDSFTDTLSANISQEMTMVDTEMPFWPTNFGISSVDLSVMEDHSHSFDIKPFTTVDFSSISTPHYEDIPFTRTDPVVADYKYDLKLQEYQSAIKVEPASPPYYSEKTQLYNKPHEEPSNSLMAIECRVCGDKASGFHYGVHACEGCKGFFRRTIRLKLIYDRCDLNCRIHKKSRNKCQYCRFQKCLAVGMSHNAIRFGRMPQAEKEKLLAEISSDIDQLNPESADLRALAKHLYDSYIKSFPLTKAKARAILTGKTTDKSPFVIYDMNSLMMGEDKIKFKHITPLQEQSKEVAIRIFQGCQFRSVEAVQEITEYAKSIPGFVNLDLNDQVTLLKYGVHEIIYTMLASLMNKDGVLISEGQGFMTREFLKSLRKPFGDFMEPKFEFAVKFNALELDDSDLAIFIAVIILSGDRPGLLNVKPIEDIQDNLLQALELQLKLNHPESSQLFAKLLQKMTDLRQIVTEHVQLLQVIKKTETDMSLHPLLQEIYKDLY
Chain of Retinoic acid receptor alpha (Homo sapiens) (P10276 whole entry, the tested form may be a part): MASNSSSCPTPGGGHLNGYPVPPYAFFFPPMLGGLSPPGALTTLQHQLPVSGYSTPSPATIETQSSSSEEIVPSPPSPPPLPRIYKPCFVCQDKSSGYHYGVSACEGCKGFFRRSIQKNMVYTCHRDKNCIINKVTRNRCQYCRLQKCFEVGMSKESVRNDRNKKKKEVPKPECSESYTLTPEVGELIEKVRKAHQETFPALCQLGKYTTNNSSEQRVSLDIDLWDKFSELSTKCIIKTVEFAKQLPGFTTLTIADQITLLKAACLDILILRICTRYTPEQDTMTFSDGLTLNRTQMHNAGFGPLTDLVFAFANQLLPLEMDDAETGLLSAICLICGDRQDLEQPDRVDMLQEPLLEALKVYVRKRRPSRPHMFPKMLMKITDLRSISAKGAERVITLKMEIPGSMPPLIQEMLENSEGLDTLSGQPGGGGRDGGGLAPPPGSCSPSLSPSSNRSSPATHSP
Chain of Retinoic acid receptor RXR-gamma (Homo sapiens) (P48443 whole entry, the tested form may be a part): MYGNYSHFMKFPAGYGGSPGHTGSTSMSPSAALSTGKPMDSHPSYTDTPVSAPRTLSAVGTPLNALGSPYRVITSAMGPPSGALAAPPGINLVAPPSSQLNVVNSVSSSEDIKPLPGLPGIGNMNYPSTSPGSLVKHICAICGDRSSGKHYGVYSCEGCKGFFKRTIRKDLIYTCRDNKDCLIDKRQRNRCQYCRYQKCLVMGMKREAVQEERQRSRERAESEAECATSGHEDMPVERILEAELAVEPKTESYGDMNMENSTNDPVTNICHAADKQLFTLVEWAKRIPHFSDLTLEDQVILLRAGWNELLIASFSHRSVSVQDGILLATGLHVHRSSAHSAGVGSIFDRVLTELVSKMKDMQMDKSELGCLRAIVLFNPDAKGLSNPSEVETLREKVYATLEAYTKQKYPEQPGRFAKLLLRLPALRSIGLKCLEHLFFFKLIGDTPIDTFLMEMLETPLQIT
Chain of Peroxisome proliferator-activated receptor delta (Homo sapiens) (Q03181 whole entry, the tested form may be a part): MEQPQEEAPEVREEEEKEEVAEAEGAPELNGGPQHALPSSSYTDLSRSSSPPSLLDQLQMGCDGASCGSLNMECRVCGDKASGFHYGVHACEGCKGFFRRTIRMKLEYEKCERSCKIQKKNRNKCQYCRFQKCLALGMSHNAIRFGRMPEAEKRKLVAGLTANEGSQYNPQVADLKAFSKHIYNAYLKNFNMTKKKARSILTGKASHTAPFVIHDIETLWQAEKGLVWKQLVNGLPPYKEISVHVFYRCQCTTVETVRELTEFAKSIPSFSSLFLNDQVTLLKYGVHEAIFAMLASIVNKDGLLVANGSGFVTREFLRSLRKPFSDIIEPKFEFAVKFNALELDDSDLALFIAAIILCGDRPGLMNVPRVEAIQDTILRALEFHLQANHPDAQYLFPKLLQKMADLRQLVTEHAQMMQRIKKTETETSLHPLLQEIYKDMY
Chain of Peroxisome proliferator-activated receptor alpha (Homo sapiens) (Q07869 whole entry, the tested form may be a part): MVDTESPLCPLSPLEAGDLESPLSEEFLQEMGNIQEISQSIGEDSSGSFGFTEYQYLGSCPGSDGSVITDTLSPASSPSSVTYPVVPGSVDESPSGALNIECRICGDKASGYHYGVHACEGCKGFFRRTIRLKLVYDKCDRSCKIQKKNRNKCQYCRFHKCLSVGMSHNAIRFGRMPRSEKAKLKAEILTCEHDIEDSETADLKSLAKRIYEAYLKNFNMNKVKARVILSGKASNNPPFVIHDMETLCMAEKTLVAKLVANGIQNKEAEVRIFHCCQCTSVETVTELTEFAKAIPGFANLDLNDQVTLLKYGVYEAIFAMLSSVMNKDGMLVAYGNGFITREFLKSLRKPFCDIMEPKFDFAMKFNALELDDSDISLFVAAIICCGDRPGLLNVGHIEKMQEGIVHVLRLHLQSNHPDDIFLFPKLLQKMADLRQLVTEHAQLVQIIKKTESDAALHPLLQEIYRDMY
Chain of Oxysterols receptor LXR-alpha (Homo sapiens) (Q13133 whole entry, the tested form may be a part): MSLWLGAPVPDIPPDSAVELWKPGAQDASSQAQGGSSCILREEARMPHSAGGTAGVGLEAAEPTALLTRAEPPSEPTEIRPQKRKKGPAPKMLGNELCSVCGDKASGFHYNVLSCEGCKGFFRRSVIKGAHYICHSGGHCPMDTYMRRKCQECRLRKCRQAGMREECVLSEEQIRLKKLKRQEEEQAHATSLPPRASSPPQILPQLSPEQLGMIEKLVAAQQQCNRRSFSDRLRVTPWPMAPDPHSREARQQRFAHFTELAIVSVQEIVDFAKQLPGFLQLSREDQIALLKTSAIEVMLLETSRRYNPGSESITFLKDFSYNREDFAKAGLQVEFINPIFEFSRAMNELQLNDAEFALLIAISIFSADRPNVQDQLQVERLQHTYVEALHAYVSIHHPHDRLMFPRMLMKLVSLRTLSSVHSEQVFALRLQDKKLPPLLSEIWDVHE
Chain of Retinoic acid receptor RXR-beta (Homo sapiens) (P28702 whole entry, the tested form may be a part, canonical isoform): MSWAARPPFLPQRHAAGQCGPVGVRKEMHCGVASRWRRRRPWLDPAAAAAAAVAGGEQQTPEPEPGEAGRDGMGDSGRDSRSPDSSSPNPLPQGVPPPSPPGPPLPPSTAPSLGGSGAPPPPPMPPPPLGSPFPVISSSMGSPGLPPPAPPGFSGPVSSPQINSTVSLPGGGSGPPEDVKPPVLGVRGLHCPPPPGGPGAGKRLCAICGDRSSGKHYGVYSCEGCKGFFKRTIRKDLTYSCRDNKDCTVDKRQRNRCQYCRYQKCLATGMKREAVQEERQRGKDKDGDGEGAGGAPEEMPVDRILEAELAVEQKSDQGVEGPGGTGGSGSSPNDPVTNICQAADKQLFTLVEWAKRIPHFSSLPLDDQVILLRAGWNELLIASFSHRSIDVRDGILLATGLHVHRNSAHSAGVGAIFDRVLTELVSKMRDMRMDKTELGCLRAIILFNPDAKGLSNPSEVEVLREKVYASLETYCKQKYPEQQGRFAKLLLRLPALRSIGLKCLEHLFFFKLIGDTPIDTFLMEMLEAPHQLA
Chain of Retinoic acid receptor gamma (Homo sapiens) (P13631 whole entry, the tested form may be a part, canonical isoform): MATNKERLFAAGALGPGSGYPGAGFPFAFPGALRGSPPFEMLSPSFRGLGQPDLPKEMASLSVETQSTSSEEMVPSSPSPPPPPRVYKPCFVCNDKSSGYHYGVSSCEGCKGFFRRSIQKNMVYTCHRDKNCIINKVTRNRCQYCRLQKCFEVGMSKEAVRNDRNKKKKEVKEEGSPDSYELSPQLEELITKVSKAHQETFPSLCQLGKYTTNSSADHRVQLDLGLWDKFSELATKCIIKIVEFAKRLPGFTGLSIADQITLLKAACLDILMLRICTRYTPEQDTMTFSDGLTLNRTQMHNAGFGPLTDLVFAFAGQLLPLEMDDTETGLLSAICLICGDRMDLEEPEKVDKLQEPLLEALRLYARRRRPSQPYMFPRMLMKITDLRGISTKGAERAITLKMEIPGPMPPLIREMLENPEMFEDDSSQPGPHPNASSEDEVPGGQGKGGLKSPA
Chain of Retinoic acid receptor RXR-alpha (Homo sapiens) (P19793 whole entry, the tested form may be a part, canonical isoform): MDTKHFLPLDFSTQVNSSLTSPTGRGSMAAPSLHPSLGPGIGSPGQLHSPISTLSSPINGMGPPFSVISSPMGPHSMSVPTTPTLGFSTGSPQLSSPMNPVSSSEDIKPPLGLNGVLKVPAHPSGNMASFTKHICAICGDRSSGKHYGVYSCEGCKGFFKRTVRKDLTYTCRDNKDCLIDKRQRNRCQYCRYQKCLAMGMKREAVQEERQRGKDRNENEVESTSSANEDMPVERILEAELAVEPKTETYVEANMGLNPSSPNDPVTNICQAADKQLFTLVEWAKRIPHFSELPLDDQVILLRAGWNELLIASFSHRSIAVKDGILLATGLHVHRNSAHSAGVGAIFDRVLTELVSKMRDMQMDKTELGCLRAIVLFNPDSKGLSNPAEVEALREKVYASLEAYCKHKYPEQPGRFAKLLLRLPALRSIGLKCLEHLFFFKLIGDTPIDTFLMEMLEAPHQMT

- Activity [1]: inactive
- Activity [3]: inactive
- half-life [5]: 1.5 to 2 h
- inhibition [6]: inactive
- inhibition [7]: inactive
- Activity [8]: Active
- solubility [9]: 0.0637 µg/mL (≈ 0.16 µM)
- Activity [10]: inactive
- inhibition [11]: inactive
- Activity [12]: inactive
- inhibition [13]: inactive
- Activity [14]: inactive
- inhibition [15]: inactive
- inhibition [16]: inactive
- inhibition [18]: inactive
- Activity [21]: Active
Structure (SMILES): COc1ccc(CNc2c(-c3cc(Cl)ccn3)nc3ccc(Cl)cn23)cc1
- EC50 (Bile acid receptor): 0.3 nM
- Selectivity ratio (HeLa [2]): 3000
- Selectivity ratio (HeLa [4]): 3000
- max activation [17]: 23%
- Selectivity ratio (HeLa [19]): 3000
- Selectivity ratio (HeLa [20]): 3000
- Activity [22]: Active
